First the molecules themselves.
B1: tRNA (parent)
chain: GUUCCGUUGGCGUAAUGGUAACGCGUCUCCCUCCUAAGGAGAAGACUGCGGGUUCGAGUCCCGUACGGAACG

This sample holds only a part of the variants without activity.

Variants of B1 are the subject of this data set. In words: yeast fitness relative to wild type (ratio to wild type); higher = fitter; tRNA-Arg(CCU), competitive growth, 37 C, YPD. The method, boiled down:
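Amplicons of the tRNA-Arg(CCU) gene were sequenced, 100-nucleotide paired-end, from the start population and from each end population of a pooled yeast competition. The competition, in six parallel replicates, lasted 24 hours in YPD at 37°C. Fitness relative to wild type was calculated from changes in genotype frequencies. Genotypes had to have ≥ 100 starting reads, and estimates < 0.5 were set to 0.5.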
C24U U35A: the yeast fitness was found to be 0.806. On to C24U G25A C30U C46A C55G C60A, for which the yeast fitness is at most 0.5. For C24U U26C A65C, the yeast fitness was determined as 0.695. Take C24U U26C C49U: the yeast fitness came to 0.692. In the case of C24U U64C, the yeast fitness worked out at 0.925.

C24U U64A: the yeast fitness is 0.822. With C24U U64G, the yeast fitness was 0.691. With C24U U32G A69C A70U, the yeast fitness was at most 0.5.

As to C24U U32A, the yeast fitness was determined as 0.784. With C24U U32C, the yeast fitness came to 0.991. As to C24U U32G, the yeast fitness came to 0.584. Turning to G25A, the yeast fitness was 0.984. Consider G25A A65U, for which the yeast fitness turned out to be 0.981. For the variant C24U U26A U28G U54G C61U, the yeast fitness is at most 0.5. For the variant C24U U35G A42G G51A, the yeast fitness was at most 0.5. As to C24U U35G C46A, the yeast fitness was at most 0.5. In the case of G25A A40G C55G, the yeast fitness was at most 0.5. Next, C24U U26G A43G A70U: 0.597; C24U G41A C61G: 0.587; C24U U28C G52C C60G: 0.524. For C24U U35C A70U, the yeast fitness was 0.541. As for G25A A43G C49U, the yeast fitness is 0.94. As to C24U G48C C62A, the yeast fitness worked out at 0.579. Take C24U G25A C30U G50A G56A: the yeast fitness was at most 0.5. Consider C24U U59A C62A, for which the yeast fitness is at most 0.5.

Consider C24U C49U U54G G67A, for which the yeast fitness was at most 0.5. In the case of C24U G44A U54C, the yeast fitness amounted to 0.726. For the variant C24U G38C G52C, the yeast fitness was at most 0.5. Take C24U U35C G38C: the yeast fitness was 0.677.

As for C24U U32G A40U U64G, the yeast fitness is 0.593. In the case of G25A A43C C66A, the yeast fitness amounted to 0.581. As for C24U U53A C66U A70U, the yeast fitness is at most 0.5. On to G25A A40C C66U A70C, for which the yeast fitness is at most 0.5. Take C24U U35A A40G: the yeast fitness was 0.576. For G25A A37U C61A, the yeast fitness is 0.616.

C24U G52A: the yeast fitness came out at 0.871. On to C24U U32A C33G C60U A69G, for which the yeast fitness is at most 0.5. The figure for C24U G39A is 0.875. In the case of C24U G39C, the yeast fitness came out at 0.735.

For C24U G51C C55U, the yeast fitness was at most 0.5. In the case of C24U U26G C61G, the yeast fitness was at most 0.5. Regarding C24U G39A A70C, the yeast fitness came out at 0.668. In the case of C24U U53A C66U, the yeast fitness amounted to 0.55.

On to C24U U59G, for which the yeast fitness came to 0.712.

Turning to C24U U59C, the yeast fitness turned out to be 0.879. For G25A A43C A70G, the yeast fitness turned out to be 0.745. As to G25A A37U A40C G67A, the yeast fitness was at most 0.5.

For G25A A40U C61U, the yeast fitness was 0.669.

For C24U G58A C62U G63A, the yeast fitness is at most 0.5. The figure for C24U G25C C46U G50C is at most 0.5; for C24U G48A U64A it is at most 0.5; for G25A A42U A43C G44A it is 0.764. The figure for G25A A40U C49U C60A G63A is 0.507; for G25A A45G G50C A69C it is 0.526; for C24U G63U it is 0.627. With G25A A43G C49U U64C, the yeast fitness is 0.924. Take C24U G50A: the yeast fitness came out at 0.844. Next, C24U G58C A65U: 0.644.

Turning to G25A A43G, the yeast fitness was 0.949. G25A A43C: the yeast fitness stood at 0.975. Next, G25A A43U: 0.842. Take C24U C55A: the yeast fitness is 0.655. For the variant C24U C61U A70C, the yeast fitness turned out to be 0.714. As for C24U U59A C66U, the yeast fitness turned out to be 0.565.

Turning to C24U U47A C66U, the yeast fitness was at most 0.5. The figure for C24U U26A U28G U54G is 0.545. With C24U G48A C62G A69U, the yeast fitness was 0.606. C24U U26G C30U G39C: the yeast fitness is at most 0.5. Next, C24U C62G U64G: at most 0.5; C24U C62A: 0.684. G25A A37C C62U: the yeast fitness was determined as 0.924. Turning to G25A A42G U59C, the yeast fitness was at most 0.5. Turning to C24U U47C C62U, the yeast fitness was 0.803. C24U G44C G58C: the yeast fitness worked out at 0.995. As to C24U U47C U59C, the yeast fitness was 0.684. As to G25A A36G, the yeast fitness stood at 0.962. As for C24U G58A A65C, the yeast fitness worked out at 0.707. As for G25A A40C C46U C55U, the yeast fitness turned out to be 0.672. For the variant C24U C49U, the yeast fitness was 0.969.

For the variant C24U U26A G68A, the yeast fitness was determined as 0.604. G25A A37C G38C C60U C62U A69U: the yeast fitness is at most 0.5. The figure for C24U U47C G67C is 0.688; for C24U G25C C61A it is at most 0.5.

Turning to C24U U32G G52C G63A G68C, the yeast fitness was at most 0.5. Next, G25A A43U U54A: 0.565; C24U C55A U59G A65C: at most 0.5; G25A A45G G48A G50C A69C: at most 0.5. Take C24U U26G U35A C62A: the yeast fitness is at most 0.5. C24U U32C A43U: the yeast fitness came to 0.768. Turning to C24U U32C A69U, the yeast fitness was determined as 0.818. For the variant C24U U35C C55G A70U, the yeast fitness is 0.569. G25A A36G A45C: the yeast fitness was 0.929. In the case of C24U C49U U54G, the yeast fitness was determined as 0.588. In the case of C24U U26G A43G, the yeast fitness stood at 0.727. Next, C24U U32A C33G: at most 0.5; C24U U53C C60G: at most 0.5.

On to C24U G44A U54G G67A, for which the yeast fitness was at most 0.5. As for C24U G48U, the yeast fitness is 0.783. As to C24U C60G A65U, the yeast fitness was at most 0.5. For G25A A42U, the yeast fitness came out at 0.813.

Consider G25A A42G, for which the yeast fitness was 0.89. For the variant C24U C49U U64A, the yeast fitness is at most 0.5. As to C24U C66G G68C, the yeast fitness is at most 0.5. Take C24U G67C G68A: the yeast fitness was determined as 0.587. With C24U U59A U64C, the yeast fitness was at most 0.5. Regarding C24U C61G C66U A69U, the yeast fitness came out at 0.539. In the case of C24U G52A A57C, the yeast fitness is at most 0.5. Consider G25A A37U G41A C62G, for which the yeast fitness was at most 0.5. For G25A A45U A69U, the yeast fitness came to 0.806. Consider C24U G51A A57U, for which the yeast fitness is at most 0.5. Take C24U G39C C61U: the yeast fitness worked out at 0.549. For the variant C24U C55G C66A, the yeast fitness is at most 0.5. For the variant C24U U32C A36U A37G U54A, the yeast fitness is at most 0.5.

For the variant G25A A43U G56A, the yeast fitness was found to be 0.718. With C24U C61G, the yeast fitness came to 0.598. Next, C24U C61A: 0.612; C24U C61U: 0.881; G25A A40C C46U A69C: 0.764. The figure for G25A A40C A70U is 0.625; for C24U C66U A69C it is 0.568; for C24U C61U U64C it is 0.697.

Regarding C24U G56C A57G, the yeast fitness was at most 0.5. The figure for C24U C49U A65U is 0.577; for C24U G38C C62G it is 0.623; for C24U G25A C30U G50A G68C it is at most 0.5. C24U G56A G67A: the yeast fitness came to 0.731. Consider C24U C55G C61G, for which the yeast fitness is at most 0.5. The figure for C24U G44C C62U is 0.784. C24U G56C: the yeast fitness came to 0.792. Take C24U C60G A70C: the yeast fitness stood at 0.562.

C24U G68A: the yeast fitness amounted to 0.697. In the case of C24U U47C G48A C62G A69U, the yeast fitness was at most 0.5.

Turning to C24U U59A C62A A69C, the yeast fitness stood at 0.552. Consider C24U C55G A70U, for which the yeast fitness was found to be 0.698. Take C24U G51A: the yeast fitness is 0.675.

On to C24U U47C, for which the yeast fitness stood at 0.997. C24U U47A C61A: the yeast fitness is at most 0.5.

C24U U35A A69U: the yeast fitness was 0.513. For the variant C24U U26A, the yeast fitness stood at 0.938. With C24U U26C, the yeast fitness is 0.986. C24U U26G: the yeast fitness is 0.987.

As to G25A A36U C49U, the yeast fitness amounted to 0.545.

Regarding C24U G25C C30U A45U C49G A65U, the yeast fitness was at most 0.5. Regarding C24U C60G C66G, the yeast fitness is at most 0.5. The figure for G25A A45C U53C C55U G56C is at most 0.5. The figure for C24U U32G A40U A65C is at most 0.5; for G25A A37U it is 0.652; for G25A A37C it is 0.757. G25A A37G: the yeast fitness was 0.699. Next, C24U G44A C55G G56A A57U: 0.79; C24U G41A: 0.926; C24U U32A G38A A57U: at most 0.5. The figure for G25A A40U A42C A45U U47C A65G is 0.664; for C24U U35C C66U it is at most 0.5. Turning to G25A A45G A65G, the yeast fitness came out at 0.823. G25A A45C: the yeast fitness stood at 0.957. The figure for G25A A45G is 0.961; for C24U U26C G68A it is 0.566; for C24U C60A it is 0.527.

G25A A42U A43C G44A C49A C55G: the yeast fitness is at most 0.5.

For the variant C24U G41C C49A, the yeast fitness amounted to 0.778.

For C24U U26G G41A A57U, the yeast fitness was 0.641. Turning to C24U U28G C33G C34U A36G A40G A70C, the yeast fitness was at most 0.5.

With C24U U32G G56A, the yeast fitness was found to be 0.53. Regarding C24U U28G C33G C34U A36G A40G, the yeast fitness is 0.596.

Regarding G25A A37U G56A C66U, the yeast fitness was at most 0.5. For the variant C24U C66U, the yeast fitness stood at 0.794.

The values above are taken from the RNAGym collection of RNA variant scans (doi:10.1126/science.aae0568).
